# Where two headings read alike, the source gives them in different places.
# Experiments:
# [1] = system: αIIbβ3 WT and αIIbβ3_N305T; assay type: binding; details: Expi293F transfectants, L15 medium with 0.1% BSA
# Summary of the method: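 Expi293F cells with α5 and αV knocked out, transiently co-transfected with αIIb plus β3 or β3_N305T; valproic acid (3 mM) and glucose (0.4%) added at 24 h. At 48 h, cells washed with EDTA-containing L-15/0.1% BSA, then plain assay medium. 10^6 cells/ml incubated with FITC-echistatin and varying test compound, 2 h at 22°C; unwashed flow cytometry. Probe Kd from titration against 5 nM AF647-MBC319.4 Fab. Compound Kd from nonlinear least-squares fits with integrin concentration as a parameter, with error propagation.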
# αIIbβ3 WT = αIIbβ3 WT (Homo sapiens, UniProt P05106+P08514); assay: MBC319.4 Fab LIBS epitope exposure on αIIbβ3 WT transfectants; assay type: cell-based; details: inhibitors at 100x Kd
# Sequence of αIIbβ3 WT (P08514 32-887 limits assumed): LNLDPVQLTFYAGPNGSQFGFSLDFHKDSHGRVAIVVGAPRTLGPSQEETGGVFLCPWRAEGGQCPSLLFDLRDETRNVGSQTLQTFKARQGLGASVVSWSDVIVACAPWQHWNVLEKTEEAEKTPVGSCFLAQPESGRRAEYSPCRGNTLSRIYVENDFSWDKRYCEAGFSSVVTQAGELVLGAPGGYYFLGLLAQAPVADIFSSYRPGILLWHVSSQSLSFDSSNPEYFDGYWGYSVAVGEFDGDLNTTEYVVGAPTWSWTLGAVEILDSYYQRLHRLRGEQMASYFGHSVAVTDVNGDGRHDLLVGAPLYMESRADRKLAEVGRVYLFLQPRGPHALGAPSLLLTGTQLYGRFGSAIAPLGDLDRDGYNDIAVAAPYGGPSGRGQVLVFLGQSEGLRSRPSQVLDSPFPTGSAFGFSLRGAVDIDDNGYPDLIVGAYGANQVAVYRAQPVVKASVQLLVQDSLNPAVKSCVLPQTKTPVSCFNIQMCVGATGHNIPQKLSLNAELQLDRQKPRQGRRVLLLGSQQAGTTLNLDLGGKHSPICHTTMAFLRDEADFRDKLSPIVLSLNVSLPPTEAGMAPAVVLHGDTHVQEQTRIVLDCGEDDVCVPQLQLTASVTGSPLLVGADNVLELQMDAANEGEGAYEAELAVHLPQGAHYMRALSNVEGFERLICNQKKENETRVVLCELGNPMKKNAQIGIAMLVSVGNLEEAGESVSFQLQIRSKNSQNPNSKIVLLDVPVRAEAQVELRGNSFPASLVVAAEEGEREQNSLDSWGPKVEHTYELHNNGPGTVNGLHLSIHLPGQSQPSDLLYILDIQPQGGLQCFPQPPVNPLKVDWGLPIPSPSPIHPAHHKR
# Sequence of αIIbβ3 WT (P08514 891-1039 partner limits assumed): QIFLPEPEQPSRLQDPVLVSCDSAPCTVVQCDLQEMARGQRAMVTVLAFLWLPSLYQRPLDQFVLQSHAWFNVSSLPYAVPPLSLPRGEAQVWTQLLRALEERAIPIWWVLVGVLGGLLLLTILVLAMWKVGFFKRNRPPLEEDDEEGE
# Sequence of αIIbβ3 WT (P05106 27-788): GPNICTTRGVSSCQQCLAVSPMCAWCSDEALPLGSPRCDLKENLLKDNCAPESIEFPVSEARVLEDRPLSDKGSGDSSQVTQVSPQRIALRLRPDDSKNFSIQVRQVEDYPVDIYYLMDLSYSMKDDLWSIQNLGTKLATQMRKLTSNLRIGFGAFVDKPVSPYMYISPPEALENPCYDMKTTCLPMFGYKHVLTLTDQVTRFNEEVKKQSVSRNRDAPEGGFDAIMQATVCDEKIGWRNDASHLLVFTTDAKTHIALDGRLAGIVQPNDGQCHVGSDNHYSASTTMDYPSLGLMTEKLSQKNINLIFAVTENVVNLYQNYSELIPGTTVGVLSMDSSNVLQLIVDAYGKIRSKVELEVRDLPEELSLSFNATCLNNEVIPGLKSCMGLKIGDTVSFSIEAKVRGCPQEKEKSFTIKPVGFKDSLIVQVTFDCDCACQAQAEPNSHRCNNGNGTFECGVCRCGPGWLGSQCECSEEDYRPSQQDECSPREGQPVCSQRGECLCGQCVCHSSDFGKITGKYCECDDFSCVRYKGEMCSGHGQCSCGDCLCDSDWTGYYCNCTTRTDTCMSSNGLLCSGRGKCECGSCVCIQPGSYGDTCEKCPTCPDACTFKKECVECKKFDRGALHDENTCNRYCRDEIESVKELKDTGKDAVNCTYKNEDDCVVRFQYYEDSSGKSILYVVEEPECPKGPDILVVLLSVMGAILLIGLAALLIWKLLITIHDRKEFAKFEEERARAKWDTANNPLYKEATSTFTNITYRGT
# Summary of the method: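 Cells transiently transfected with αIIbβ3 received valproic acid (3 mM final) and glucose (0.4%) at 24 h, and were washed at 48 h in EDTA-containing then plain L-15/0.1% BSA. Cells were incubated with 20 nM Alexa647-MBC319.4 Fab plus inhibitor (Kd from FITC-echistatin competition on WT transfectants) in L15/0.1% BSA, 22°C for 2 h. Read-out was unwashed flow cytometry.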
# αIIbβ3_N305T = αIIbβ3_N305T (Homo sapiens, UniProt P05106+P08514, N331T); assay: MBC319.4 Fab LIBS epitope exposure on αIIbβ3_N305T transfectants; assay type: cell-based; details: αIIbβ3 N305T transfectants, inhibitors at 100x Kd
# Sequence of αIIbβ3_N305T (P08514 32-887 limits assumed): as the sequence (P08514 32-887 limits assumed) above
# Sequence of αIIbβ3_N305T (P08514 891-1039 partner limits assumed): as the sequence (P08514 891-1039 partner limits assumed) above
# Sequence of αIIbβ3_N305T (P05106 27-788 N331T): as the sequence (P05106 27-788) above, with N305T counted along it
# Summary of the method: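 αIIbβ3_N305T transfectants of α5/αV-knockout Expi293F cells, harvested 48 h post-transfection and EDTA-washed. Incubated with 20 nM Alexa647-labelled MBC319.4 Fab and test compound in L-15 with 0.1% BSA, equilibrated 2 h at 22°C. Fab binding read by flow cytometry without washing, as MFI.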
# [2] = target: αIIbβ3 on washed human platelets (Homo sapiens, UniProt P05106+P08514); assay: Platelets LIBS exposure assay; assay type: cell-based
# Sequence of αIIbβ3 on washed human platelets (P08514 32-887 limits assumed): as the sequence (P08514 32-887 limits assumed) above
# Sequence of αIIbβ3 on washed human platelets (P08514 891-1039 partner limits assumed): as the sequence (P08514 891-1039 partner limits assumed) above
# Sequence of αIIbβ3 on washed human platelets (P05106 27-788): as the sequence (P05106 27-788) above
# Summary of the method: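 Blood from drug-free healthy donors was taken into acid-citrate-dextrose. PRP was spun (140xg, 12 min), given PGE1 at 50 ng/ml, pelleted, washed in citrate-dextrose buffer pH 6.5 and resuspended in Tyrode's pH 7.4 with 1% BSA and 1 mM Ca²⁺/Mg²⁺. […] Read-out was unwashed flow cytometry MFI, over three days with two donors.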
# [3] = system: clot retraction in human PRP; assay: Clot retraction in platelet-rich plasma; assay type: cell-based; details: thrombin
# Summary of the method: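 Citrated human PRP pre-incubated 20 min at RT with test compound or buffer (in Tyrode's buffer + 1% BSA) at several concentrations. Glass-tube clot retraction started with thrombin (7.5 U/ml stock) at 37°C and imaged every 15 min. Retraction = 1 − (clot area/whole reaction area). IC50 at 30 and 90 min from a three-parameter inhibitor-response fit. Three runs, PRP from three donors.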
# α5β1 = details: ref Li et al., 2017; cited from earlier work
# αIIbβ3 headpiece [4] = target: T1, αIIbβ3 headpiece (Homo sapiens, UniProt P05106+P08514); assay: Size-exclusion chromatography; assay type: biochemical; details: 10 μM drug
# T1 sequence (P08514 32-488 limits assumed): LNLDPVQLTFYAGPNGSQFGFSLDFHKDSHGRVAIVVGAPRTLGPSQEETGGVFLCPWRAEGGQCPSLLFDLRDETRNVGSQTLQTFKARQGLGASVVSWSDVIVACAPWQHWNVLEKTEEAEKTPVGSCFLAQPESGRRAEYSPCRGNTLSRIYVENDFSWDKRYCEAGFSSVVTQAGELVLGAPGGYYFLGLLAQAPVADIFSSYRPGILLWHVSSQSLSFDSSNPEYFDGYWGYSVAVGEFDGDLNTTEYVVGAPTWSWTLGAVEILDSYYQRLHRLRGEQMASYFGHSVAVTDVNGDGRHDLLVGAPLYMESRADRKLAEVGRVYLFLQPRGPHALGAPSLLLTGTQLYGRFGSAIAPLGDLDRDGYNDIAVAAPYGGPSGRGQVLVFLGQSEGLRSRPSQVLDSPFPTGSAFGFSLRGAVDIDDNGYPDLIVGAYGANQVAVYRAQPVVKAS
# T1 sequence (P05106 27-498 limits assumed): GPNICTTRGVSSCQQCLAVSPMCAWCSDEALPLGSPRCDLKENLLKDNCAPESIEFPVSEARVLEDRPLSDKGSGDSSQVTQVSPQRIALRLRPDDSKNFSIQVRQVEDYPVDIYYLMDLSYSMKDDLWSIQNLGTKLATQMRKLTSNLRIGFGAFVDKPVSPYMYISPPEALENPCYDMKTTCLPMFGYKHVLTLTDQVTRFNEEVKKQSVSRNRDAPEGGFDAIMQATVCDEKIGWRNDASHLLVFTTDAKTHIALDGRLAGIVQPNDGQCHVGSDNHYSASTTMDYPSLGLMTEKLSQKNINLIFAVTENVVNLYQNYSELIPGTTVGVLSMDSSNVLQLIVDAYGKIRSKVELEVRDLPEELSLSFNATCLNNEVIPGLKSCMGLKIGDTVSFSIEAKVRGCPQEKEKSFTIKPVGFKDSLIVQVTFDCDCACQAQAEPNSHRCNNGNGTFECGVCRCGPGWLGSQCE
# Summary of the method: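 Superdex 200 column equilibrated with 10 µM test compound in HEPES-buffered saline containing either 1 mM Mg2+/1 mM Ca2+ or 2 mM Mn2+/0.2 mM Ca2+. αIIbβ3 headpiece (30 µg) pre-incubated 30 min at RT with 60 µM compound in matching buffer, then chromatographed. Hydrodynamic radius taken from elution. Two runs, or one, per compound; controls ≥3.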
# αIIbβ3 headpiece [5] = target: T1, αIIbβ3 headpiece; details: soaked in Mg2+
# Summary of the method: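 Closed αIIbβ3 headpiece–10E5 Fab crystals stabilised in 15% PEG 8000, 0.2 M ammonium sulfate, 0.1 M Tris-HCl pH 8.9, with glycerol raised in 5% steps to 15%. Compound (0.1-1 mM) added in the final 20% glycerol cryo step, with 1 mM MgCl2/1 mM CaCl2 or 2 mM MnCl2/0.2 mM CaCl2. Soaked 4 h, plunge-frozen in liquid N2. Synchrotron diffraction data collected, then structure refinement.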
# WT αIIbβ3 = assay: Competition with FITC-echistatin binding to WT αIIbβ3 transfectant in serum; details: 95% serum compared to 0.1% BSA
# [6] = 2012, cited from earlier work
# αIIbβ3 = details: patients with acute coronary syndrome ref Cox et al., 2000; cited from earlier work
compound,measurement,setting,value
NCC(=O)Nc1cncc(-c2nn3c(=O)cc(N4CCNCC4)nc3s2)c1 [RUC-4],affinity for activated mutant (β3 N305T) compared with WT αIIbβ3,[1],indistinguishable
same,LIBS (MBC319.4) epitope exposure,αIIbβ3 WT,no effect on LIBS epitope expression
same,LIBS (MBC319.4) epitope exposure,αIIbβ3_N305T,no effect on LIBS epitope expression
same,LIBS epitope exposure (integrin extension) on washed platelets,[2]; absence of thrombin,no significant effect
same,LIBS epitope exposure (integrin extension) on washed platelets,[2]; after activation with thrombin 0.5 U/ml,no effect on integrin extension
same,inhibition of clot retraction,[3],effective
fibronectin,higher affinity for the open than the closed conformation,α5β1,"6,000 fold"
CCCCS(=O)(=O)N[C@@H](Cc1ccc(OCCCCC2CCNCC2)cc1)C(=O)O [tirofiban],effect on αIIbβ3 headpiece opening in gel filtration,αIIbβ3 headpiece [4]; 1 mM Mg2+/1 mM Ca2+,caused the headpiece to elute earlier in gel filtration
same,hydrodynamic radius of αIIbβ3 headpiece,αIIbβ3 headpiece [4]; 2 mM Mn2+/0.2 mM Ca2+,~ 5.36 nm
same,effect on structure of closed αIIbβ3 headpiece in crystals,αIIbβ3 headpiece [5],Ser-123 displaced water 1 to coordinate directly to the MIDAS metal ion
same,decrease of affinity in 95% serum,WT αIIbβ3,1.8 fold
same,LIBS (MBC319.4) epitope exposure,αIIbβ3 WT,next strongest
same,LIBS epitope exposure (integrin extension) on washed platelets,[2]; absence of thrombin,Stronger extension
same,inhibition of clot retraction,[3],effective
CCOCc1cc(OC)c(-c2ccc(C[C@H](NC(=O)c3c(F)cccc3F)C(=O)O)cc2)c(OC)c1 [firategrast],gadolinium-enhanced lesions,[6]; highest dose ref Miller et al.,significant decrease
same,gadolinium-enhanced lesions,[6]; lowest dose ref Miller et al.,significant increase
same,gadolinium-enhanced lesions,[6]; middle dose ref Miller et al.,lack of effect
CCOC(=O)CCNC(=O)N[C@H]1CCN(c2ccc(C(=N)N)cc2)C1=O [orbofiban],platelet activation markers in treated patients,αIIbβ3,"increased αIIbβ3 conformational change, antibody-stimulated thromboxane B2 production, and CD63 expression"

# — article PMC9494814 (Cell, 2022)
